# Screens as filed in PubChem BioAssay.
# Rows were chosen to be rich in hits. Some 1.2% of all compounds tested hit in one or more screens of this group.
# FN deposition inh = fibronectin deposition inhibition; AH1F fibroblasts, Alexa488-fibronectin deposition fluorescence, overnight; inhibition, % at 12.6 µM; hit rate 0.086% among 350,000; AID 743247;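 active means mean inhibition across replicates of 30% or more, regardless of how many single replicates reach that level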;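 further: positive control wells lacked labelled fibronectin entirely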
#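 material = AH1F fibroblast monolayer depositing Alexa488-labelled fibronectin into matrix | amount = 10000 AH1F cells/well | buffer or medium = DMEM plus 2% serum, read in PBS | incubation = 1 h cell adhesion before compound, then overnight fibronectin incubation | detection = fluorescence at 485 nm excitation, 525 nm emission | evaluation = percent inhibition as loss of matrix-bound fibronectin fluorescence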
# SR-BI HDL uptake = inhibitors of mouse SR-BI mediated HDL lipid uptake. ldlA[mSR-BI] CHO cells, DiI-HDL uptake fluorescence, 3 h. inhibition, % at 12.5 µM. hit rate 0.96% among 320,000;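 active means mean replicate inhibition of at least 70% and a set share of replicates each scoring 70 or more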;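 further: 0% = median of neutral control wells and 100% = median of positive control wells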
# Target sequence (Q61009 whole entry, looked up): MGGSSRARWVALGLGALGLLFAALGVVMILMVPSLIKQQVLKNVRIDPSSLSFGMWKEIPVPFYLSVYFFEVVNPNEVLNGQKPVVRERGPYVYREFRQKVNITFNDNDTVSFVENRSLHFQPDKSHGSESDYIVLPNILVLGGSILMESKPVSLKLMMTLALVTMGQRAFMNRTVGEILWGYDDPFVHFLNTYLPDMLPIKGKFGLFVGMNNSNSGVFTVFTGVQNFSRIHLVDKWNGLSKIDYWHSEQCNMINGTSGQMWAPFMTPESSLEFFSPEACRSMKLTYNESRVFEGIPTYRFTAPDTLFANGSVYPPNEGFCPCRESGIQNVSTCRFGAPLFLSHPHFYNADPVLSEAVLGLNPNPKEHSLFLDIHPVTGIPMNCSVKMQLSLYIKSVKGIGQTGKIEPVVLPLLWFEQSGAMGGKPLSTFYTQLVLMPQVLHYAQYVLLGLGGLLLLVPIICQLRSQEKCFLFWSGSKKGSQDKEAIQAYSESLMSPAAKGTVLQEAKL
# SR-BI uptake up = SR-BI HDL lipid transfer activation | CHO ldlA[mSR-BI] cells, DiI-HDL uptake fluorescence, 3 h; 100 = double the neutral-control signal | hit rate 0.096% among 320,000 | activation, % at 12.5 µM;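 active means mean replicate activation of at least 60% and every replicate at or above 60%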;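 further: 0% = median plate neutral-control signal and 100% = twice that signal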
#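 Test system: SR-BI-overexpressing, LDLR-lacking CHO cells. Measured by: DiI fluorescence, bottom read. Medium: Ham's F12 with 0.5% BSA, HEPES 25 mM, pH 7.4. Timing: 3 h uptake period with compound, 37 °C.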
# CaV13 ICDI inh = Disruptors of the CACNA1D IQ motif to Ca2+-dependent inactivation inhibitor domain association, primary screening, Förster resonance energy transfer in intact living … | HEK cells, CFP/YFP FRET ICDI-IQ, plate reader, 10 min; percent FRET-ratio fall versus neutral wells | inhibition, % at 12.3 µM | hit rate 0.098% among 340,000;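 active means mean replicate inhibition of at least 30% and at least 1% of replicates passing that level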;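 further: 0% = median of the neutral control wells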
# Efflux pump inh = blocks antifungal efflux pumps in multiplex yeast assay | hit rate 0.44% among 330,000 | AID 485275 | inhibition, % at 10 µM | S. cerevisiae Candida pump triplex, Nile Red efflux;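 active means plate passing quality check with inhibition over a set limit, or well fluorescence over plate mean plus 4 SD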;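 further: Nile Red retained in pooled yeast measured as flow cytometry median fluorescence; 0% = buffer negative control and 100% = Enniatin B positive control; higher means more Nile Red kept so more efflux inhibition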
# The depositor's hits bear a star; . = no result given; + = active, no number.
SMILES,FN deposition inh,SR-BI HDL uptake,SR-BI uptake up,CaV13 ICDI inh,Efflux pump inh
CC(=O)c1c(C)[nH]c(C(=O)OCc2csc(CC(=O)Nc3ccccc3C)n2)c1C,-13.3,73.2*,-73.2,-3.3,0.2
COCC(=O)Nc1ccc2c(c1)OC[C@@H](C)N(CC1CCCCC1)C[C@@H](C)[C@@H](OC)CN(C)C2=O,4.5,.,.,.,.
O=C(Nc1cc2c3c(c1)C1CCCC1CN3CC1CCCC21)c1ccccc1 (configuration not stated),-2.8,79.9*,-79.9,-5.1,0.1
CCC(=O)N1C[C@H](C)[C@@H](OC)CN(C)C(=O)c2cc(NC(=O)CC(F)(F)F)ccc2OC[C@@H]1C,-1.5,.,.,.,.
O=C(N/N=C/c1cn[nH]c1-c1ccc(Cl)cc1)c1ccc([N+](=O)[O-])cc1,-4.5,94.6*,-94.6,1.2,0.4
CCOc1cc(NC(=S)Nc2ccccc2)c(OCC)cc1NC(=O)c1ccccc1,2.6,80.5*,-80.5,-5.4,0.1
Cc1cc(O)c2c(c1O)C(=O)[C@]13C(=C2O)C(=O)[C@@H]2[C@@H](O)[C@H]1[C@@H]1[C@H](O)[C@H]3C(=O)C3=C(O)c4c(O)cc(C)c(O)c4C(=O)[C@]312,.,94.9*,-94.9,.,0.1
COc1c(Cl)cc(-c2noc(C)c2C(=O)NCc2ccc3c(c2)OCO3)cc1Cl,0.5,6.0,-6.0,70.7*,-0.5
O=C(N/N=C/c1ccc(F)cc1)c1cccc(NC(=O)c2ccc(F)cc2)c1,5.3,72.3*,-72.3,-2.9,0.3
CO[C@H]1CN(C)C(=O)c2cc(NC(=O)c3cccc(Oc4ccccc4)c3)ccc2OC[C@@H](C)NC[C@@H]1C,17.1,.,.,.,.
CC(=O)Oc1ccccc1/C=C/c1ccc2ccccc2[n+]1C,0.3,34.0,-34.0,-5.1,0.0
COc1ccc(O)c(/C=N/NC(=O)c2cccc(N3CCCC3=O)c2)c1,10.7,88.6*,-88.6,-3.2,-0.1
CS(=O)(=O)c1ccc2nc(NC(=O)c3ccco3)sc2c1,2.1,-5.6,5.6,-8.7,0.3
COc1cc(/C=N\NC(=O)c2ccc(Cl)cc2)ccc1Oc1ccc([N+](=O)[O-])cn1,-0.5,78.8*,-78.8,-6.1,0.0
Cc1onc(-c2ccccc2Cl)c1C(=O)Nc1sc2c(c1C(N)=O)CCC(C)C2 (configuration not stated),3.0,73.5*,-73.5,-3.3,0.1
Nc1nc(-c2cc3c(cc2Cl)OCCO3)cs1,31.8*,7.3,-7.3,-3.0,0.1
COc1ccc(/C=N/NC(=O)c2ccncc2)cc1OC,4.9,-15.7,15.7,-4.9,0.0
N#Cc1c2ccc(O)cc2n2ccccc12,-20.3,19.6,-19.6,+,0.1
O=C(C[C@@H]1C=C[C@@H](NC(=O)c2ccc(F)cc2)[C@H](CO)O1)NCCc1ccncc1,6.2,.,.,.,.
Cc1ccc(NC2=C/C(=N/S(=O)(=O)c3cccs3)c3ccccc3C2=O)cc1C,-7.8,14.2,-14.2,-10.3,0.2
CN(C)Cc1cn(CC[C@@H]2CC[C@@H](NC(=O)Nc3ccc4c(c3)OCO4)[C@H](CO)O2)nn1,3.3,.,.,.,.
CCOC(=O)c1cc2nc(Nc3ccc(OC)cc3)sc2s1,.,72.3*,-72.3,-4.0,-0.2
O=C(N/N=C/c1ccc([N+](=O)[O-])o1)c1ccccc1-n1cccc1,6.3,14.8,-14.8,-7.1,-0.1
Cc1ccc(-c2nc(N/N=C/c3cccnc3)c3ccccc3n2)cc1,.,45.2,-45.2,.,0.1
C/C(=N/NC(=O)c1ccoc1C)c1ccc(N2CCOCC2)cc1,-1.9,-5.6,5.6,-4.3,0.0
SMILES,FN deposition inh,SR-BI HDL uptake,SR-BI uptake up,CaV13 ICDI inh,Efflux pump inh
COc1cc(/C=N/NC(=O)c2ccncc2)ccc1OC(=O)c1cc(OC)c(OC)c(OC)c1,0.7,77.0*,-77.0,-4.5,-0.1
Cc1ccc(NC2=C(NC(=O)c3ccccc3)C(=O)c3ccccc3C2=O)cc1Cl,-0.3,79.5*,-79.5,-3.5,-0.1
Cc1nn(-c2ccccc2)c(C)c1/C=N/NC(=O)c1cc(C(C)(C)C)[nH]n1,.,66.6,-66.6,.,0.2
Cc1ccc(Nc2nc(N/N=C/c3c[nH]c4ccccc34)nc(N3CCOCC3)n2)cc1,29.7,110.3*,-110.3,-4.5,-0.1
CC(C)NC(=O)N1Cc2cc(C(=O)NCC(F)(F)F)nc(-c3cccc(-c4cc5ccccc5o4)c3)c2[C@H]1CCO,-6.3,.,.,.,.
CCC1=NN(C(=O)c2cccc([N+](=O)[O-])c2)C(O)(c2ccc(C)cc2)C1 (configuration not stated),-2.4,76.0*,-76.0,-20.1,0.0
O=C(COC(=O)c1ccncc1)Nc1cc(Cl)c(Cl)cc1Cl,.,.,.,.,0.8*
COCC(=O)Nc1ccc2c(c1)C(=O)N(C)[C@H]1CC[C@H](CC(=O)OC)O[C@@H]1CO2,2.9,.,.,.,.
COc1ccc(S(=O)(=O)N2CCCC2CNC(=O)C(=O)NC2CCCC2)cc1 (configuration not stated),-2.2,.,.,31.2*,.
O=c1c2cc(F)ccc2sn1-c1ccccc1Cl,40.8*,.,.,-4.0,.
COc1cc(/C=C(/C#N)c2ccc(F)cc2)ccc1Oc1ccc([N+](=O)[O-])cn1,4.9,84.8*,-84.8,-4.7,0.4
C[C@@H]1CN([C@@H](C)CO)C(=O)c2cc(NC(=O)c3ccccc3)ccc2O[C@@H](C)CCCCO[C@H]1CN(C)Cc1ccc(C(=O)O)cc1,3.8,.,.,.,.
COc1cccc(/C=N/NC(=O)c2nc(-c3ccccc3)cc(-c3ccccc3)n2)c1,.,80.7*,-80.7,-3.5,0.1
CC(C)CC#Cc1ccc2c(c1)O[C@@H](CN(C)C(=O)C1CC1)[C@H](C)CN([C@H](C)CO)S2(=O)=O,8.5,.,.,.,.
COc1cccc(NC(=O)C[C@H]2CC[C@H]3[C@H](COc4ccc(NC(=O)C5CCOCC5)cc4C(=O)N3C)O2)c1,-18.1,.,.,.,.
COc1cc(Cl)c(NC2=CC(=O)C(=O)c3ccccc32)c(OC)c1,-3.4,90.4*,-90.4,-6.1,0.0
Cc1ccc(-n2nc3c(=O)n(CCCC(=O)NCc4ccccc4C)nc(C)c3c2C)cc1,5.2,43.1,-43.1,-7.0,0.0
C[C@H]1CN([C@@H](C)CO)C(=O)c2cccc(NC(=O)Nc3ccc(C(F)(F)F)cc3)c2O[C@@H]1CN(C)Cc1ccc(Cl)c(Cl)c1,-2.6,74.7*,-74.7,-5.8,0.2
C[C@H](CO)N1C[C@H](C)[C@@H](CN(C)S(=O)(=O)c2cn(C)cn2)Oc2c(NC(=O)Cc3ccccc3)cccc2C1=O,-6.4,.,.,.,.
Cc1ccc(NC(=O)CSc2nnc(-c3cccs3)n2Cc2ccco2)cc1,.,-6.5,6.5,-7.7,-0.2
Cc1ccccc1NC1=C/C(=N\S(=O)(=O)c2cccs2)c2ccccc2C1=O,52.2*,49.9,-49.9,-5.8,0.1
CC(C)NC(=O)N[C@H]1C=C[C@H](CC(=O)NCCN2CCCC2)O[C@H]1CO,-1.4,.,.,.,.
Cc1ccc(-c2nc(N/N=C/c3cccc([N+](=O)[O-])c3)c3ccccc3n2)cc1,.,74.1*,-74.1,-8.0,0.1
COc1ccc(/C=N/NC(=O)c2cc3c(ccc4ccccc43)o2)c(OC)c1,.,82.3*,-82.3,.,.
O=c1c2ccccc2sn1-c1cc(S(=O)(=O)N2CCOCC2)ccc1N1CCOCC1,49.5*,-40.7,40.7,-4.8,-0.1
CCOc1cc(NC(=S)Nc2ccccc2OC)c(OCC)cc1NC(=O)c1ccccc1C,8.1,87.4*,-87.4,-5.5,0.1
